In the library only some 2.1% were active in any assay of this set; here they are far more common.
A3A deaminase: APOBEC3A ssDNA deaminase inhibitors, primary screen, selectivity assay for APOBEC3G inhibitor project, biochemical, FAM/TAMRA oligo cleavage fluorescence. DNA dC->dU-editing enzyme APOBEC-3A (Homo sapiens), P31941. recombinant A3A, FAM/TAMRA ssDNA deamination fluorescence. inhibition, % at 20 µM. 0.41% of 330,000 active;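 active means at least 40% inhibition at 20 µM here, with at most 30% in a related deaminase screen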;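 further: plate controls were A3A with DMSO for no effect and wells lacking A3A enzyme for full effect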
Statin myotox sup: suppressors of statin myotoxicity in C2C12 myotubes, primary screen, cell-based, single point, plate reader. C2C12 myotubes + simvastatin, ATP luminescence, 48 h; scaled: DMSO 0, geranylgeraniol control 100. rescue of ATP level, % at 7.49 µM. 0.78% of 330,000 active;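 active means mean ATP rescue above about 67%, or every replicate alone reaching that limit, limit read from the data, passing the limit was not always enough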;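 further: myotubes were challenged with 10 µM simvastatin during compound exposure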
Mot1-301 SUMO: yeast Mot1-301 growth rescue at high temperature, primary screen, SUMOylation pathway inhibitor project, S. cerevisiae, ATP luminescence, 38.5C. 1% of 320,000 active. growth rescue, % at 18.8 µM. AID 2716, 2010. S. cerevisiae Mot1-301 growth rescue; percent above DMSO median, 100 means doubled;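 active means every valid replicate shows activation above 250% relative to neutral control wells; inactive means the rest, any valid replicate at or below 250%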;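 further: OY570 slx delta 5 strain wells were the positive control but not used for scaling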
ASAP1 GAP inh: inhibitors of human ASAP1 ArfGAP activity, primary screen, biochemical, fluorescence polarization; AID 624377, 2012; 0.19% of 360,000 active; ASAP1-stimulated ARF1 GTP hydrolysis, GDP FP detection; inhibition, % at 16.5 µM; Arf-GAP with SH3 domain, ANK repeat and PH domain-containing protein 1 (Homo sapiens), …; in the data active means inhibition above about 25%;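 further: 0% = vehicle with enzyme and substrate and 100% = no enzyme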
APOBEC3G inh: APOBEC3G DNA deaminase inhibitors, primary screen, biochemical, fluorescence, single-stranded DNA substrate, uHTS. 0.28% of 330,000 active. recombinant A3G, ssDNA deamination FAM/TAMRA fluorescence. AID 493012, 2011. DNA dC->dU-editing enzyme APOBEC-3G (Homo sapiens), Q9HC16. inhibition, % at 20 µM;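 active means inhibition of at least 40% at 20 µM, with no more than 30% in the related APOBEC3A deaminase screen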;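 further: plate controls were DMSO wells with A3G for no effect and wells lacking A3G enzyme for full effect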
Target sequence (Q9HC16 whole entry, looked up): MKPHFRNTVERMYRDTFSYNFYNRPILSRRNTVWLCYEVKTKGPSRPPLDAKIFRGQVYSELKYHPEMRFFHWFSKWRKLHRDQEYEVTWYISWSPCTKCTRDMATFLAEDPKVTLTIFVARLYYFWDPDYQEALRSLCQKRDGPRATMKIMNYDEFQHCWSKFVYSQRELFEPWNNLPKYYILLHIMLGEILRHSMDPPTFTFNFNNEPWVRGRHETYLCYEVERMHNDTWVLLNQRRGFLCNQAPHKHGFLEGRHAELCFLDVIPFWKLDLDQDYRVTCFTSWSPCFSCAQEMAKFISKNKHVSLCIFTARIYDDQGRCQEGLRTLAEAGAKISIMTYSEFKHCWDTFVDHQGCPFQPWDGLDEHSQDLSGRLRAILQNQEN
ARFGAP1 inh: inhibitors of rat ARFGAP1 GAP activity, primary screen, biochemical, fluorescence polarization, GDP tracer | ADP-ribosylation factor GTPase-activating protein 1 (Rattus norvegicus), Q62848 | Arfgap1-stimulated ARF1 GTP hydrolysis, GDP FP detection | inhibition, % at 16.5 µM | 0.26% of 360,000 active | AID 651572, 2012;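 active means inhibition above a per-plate limit, mean inhibition of low control wells plus 3 SD, cut at about 25% in these data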;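 further: 0% = DMSO wells with enzyme and 100% = wells lacking Arfgap1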
Target sequence (Q62848 1-136 limits assumed): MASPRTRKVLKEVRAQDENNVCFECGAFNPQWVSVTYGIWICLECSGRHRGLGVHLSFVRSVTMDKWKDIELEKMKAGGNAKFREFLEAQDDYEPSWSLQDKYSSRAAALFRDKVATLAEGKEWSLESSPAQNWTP
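Assay system: purified rat His6-Arfgap1 residues 1-136 (GAP domain); Reagent: human Δ17 ARF1 bound to GTP; Dosing: 16.5 µM single point, 1.26% DMSO; Times: GTP hydrolysis reaction 2 h at 25 °C; Signal: FP, GDP Alexa 633 tracer displaced from anti-GDP antibody, 620/688 nm; Measure: % inhibition from polarization.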
ARFGAP1 confirm: ARFGAP1 inhibitor hit confirmation, biochemical, fluorescence polarization, triplicate | shares compounds with ARFGAP1 inh | ARFGAP1-stimulated ARF1 GTP hydrolysis, GDP tracer FP | inhibition, % at 16.5 µM | 30% of 890 active;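 active means average inhibition over triplicates above the hit cutoff set in the earlier primary screen, cut at about 25% in these data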;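 further: 0% = Arfgap1 plus ARF1-GTP with DMSO and 100% = wells lacking Arfgap1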
* = called active by the depositor; . = no result shown.

SMILES | A3A deaminase | Statin myotox sup | Mot1-301 SUMO | ASAP1 GAP inh | APOBEC3G inh | ARFGAP1 inh | ARFGAP1 confirm
Cc1cc(NC(=O)CSc2ncccn2)no1 | -3 | 14 | -7 | 1 | -7 | 4 | .
O=C(c1cc2ccccc2o1)N1CCN(Cc2nc3ccccc3s2)CC1 | . | 4 | . | 11 | . | 26* | -2
C[C@H]1CN([C@@H](C)CO)S(=O)(=O)c2ccc(Br)cc2O[C@@H]1CN(C)C | . | 4 | . | . | . | . | .
CO[C@@H]1CN(C)C(=O)c2cc(NC(C)=O)ccc2OC[C@@H](C)N(C(=O)c2cnccn2)C[C@@H]1C | . | 0 | . | . | . | . | .
CCCc1cc(=O)[nH]c(SCC(=O)N2CCN(S(=O)(=O)c3ccc4ccccc4c3)CC2)n1 | 0 | . | 10 | 7 | -5 | 25* | -2
Cc1cccc(S(=O)(=O)N[C@H]2CC[C@@H](CCNC(=O)CCN3CCCCC3)O[C@H]2CO)c1 | . | 13 | . | . | . | . | .
COc1ccc(CN2CC(C(=O)NCCCN3CCCCCC3)CC2=O)cc1 (centres undefined) | -1 | -15 | -15 | 5 | -6 | 6 | .
Cn1nnnc1SCC(=O)N1CCCc2ccccc21 | -3 | -11 | 6 | -3 | -5 | -6 | .
Cc1cccc(NC(=O)NNS(=O)(=O)c2ccc(F)cc2)c1 | 2 | . | -9 | -12 | 3 | 1 | .
C[C@@H]1C[C@H]2[C@@H]3CCC4=CC(=O)C=C[C@]4(C)[C@@]3(F)[C@@H](O)C[C@]2(C)[C@@]1(O)C(=O)CO | -1 | 2 | 385 | -1 | -4 | 29* | -3
Cc1ccc(NC(=O)c2sc3nc(C)nc(N4CCN(c5ccccn5)CC4)c3c2C)c(C)c1 | 0 | 7 | 15 | -8 | -10 | 8 | .
COC(=O)N/N=C/c1ccc(OS(=O)(=O)c2ccc(C)cc2)c(OC)c1 | 0 | . | -4 | 5 | -10 | 37* | -4
COc1ccc(-n2cc(CN(C)C(C)c3ccncn3)c(-c3cccc(F)c3)n2)cc1 (centres undefined) | -1 | -13 | 17 | 7 | -6 | 27* | 4
O=C(NCc1ccccc1)C(c1ccncc1)n1c(=O)c(-c2cc3ccccc3[nH]2)nc2ccccc21 (centres undefined) | . | . | . | 13 | . | 25* | 21
COc1ccc(-n2nc(C(=O)NCC(=O)Nc3cccc(Cl)c3)c3ccccc3c2=O)cc1OC | -6 | -14 | 3 | 6 | -3 | 28* | 25*
Cc1sc2nc(SCC(=O)N(CCO)CCO)nc(N)c2c1C | -1 | . | -19 | 8 | -7 | 28* | -1
O=C(N/N=C/C=C\c1ccccc1[N+](=O)[O-])c1cc(-c2ccc3ccccc3c2)n[nH]1 | . | -26 | . | -2 | . | 30* | 22
Cc1noc(C)c1S(=O)(=O)Nc1ccc2c(c1)C(=O)N([C@@H](C)CO)C[C@@H](C)[C@@H](CN(C)Cc1ccc3c(c1)OCO3)O2 | . | 51 | . | . | . | . | .
S=C(Nc1ccccc1)N1CCn2cccc2C1c1cccnc1 (centres undefined) | -1 | . | 47 | -10 | -4 | -2 | .
O=C(C[C@H]1C[C@@H]2c3cc(NC(=O)Nc4ccccc4)ccc3O[C@@H]2[C@@H](CO)O1)NCc1cccc(F)c1 | . | 1 | . | . | . | . | .
CCCCn1c(/N=C/c2ccc(N(C)C)cc2)nc2ccccc21 | -1 | . | -6 | 6 | -5 | 2 | .
O=c1c2c3c(sc2nc2n1CCC2)CCCC3 | 1 | 27 | -17 | -12 | -5 | -4 | .
